From ChEMBL document CHEMBL1154046, “Synthesis of some urea and thiourea derivatives of 3-phenyl/ethyl-2-thioxo-2,3-dihydrothiazolo[4,5-d]pyrimidine and their antagonistic effects on haloperidol-induced catalepsy and oxidative stress in mice” (2009)

Key:
Mus musculus [1] = experiment: Inhibition of haloperidol-induced catalepsy in Swiss albino mouse assessed as time elapsed until release of forepaw from bar at 100 mg/kg, […] 30 min prior to haloperidol challenge measured after 30 mins by bar test; type: functional; details: route intraperitoneal, in the assay text read “ip” for “po”
Method in brief: (§1)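 Adult male pathogen-free Swiss albino mice (18–25 g), n = 5 per group, each used once. Compounds at 100 mg/kg i.p. were given as a suspension in 0.5% gum acacia 30 min before haloperidol 5 mg/kg i.p. Forepaws were placed on a horizontal bar 9 cm high, and descent time was recorded every 30 min for 3 h. Testing ran at 23 ± 1 °C under 20 lux. Values are mean ± S.E.M.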

Mus musculus [2] = experiment: Inhibition of haloperidol-induced catalepsy in Swiss albino mouse assessed as time elapsed until release of forepaw from bar at 100 mg/kg, […] 30 min prior to haloperidol challenge measured after 150 mins by bar test; type: functional; details: route intraperitoneal, in the assay text read “ip” for “po”; method in brief: as §1
Mus musculus [3] = experiment: Inhibition of haloperidol-induced catalepsy in Swiss albino mouse at 100 mg/kg, […] 30 min prior to haloperidol challenge by bar test relative to haloperidol control; type: functional; details: route intraperitoneal, in the assay text read “ip” for “po”
Method in brief: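 Mice received compound at 100 mg/kg i.p. (in 0.5% gum acacia) 30 min before haloperidol 5 mg/kg i.p., n = 5. The bar test was run every 30 min over 3 h, and descent times were summed as CDT [3 h]. Haloperidol CDT minus vehicle CDT was set as 100% catalepsy, and % inhibition was calculated against it.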

Mus musculus [4] = experiment: Inhibition of haloperidol-induced catalepsy in Swiss albino mouse assessed as time elapsed until release of forepaw from bar at 100 mg/kg, […] 30 min prior to haloperidol challenge measured after 90 mins by bar test; type: functional; details: route intraperitoneal, in the assay text read “ip” for “po”; method in brief: as §1
Brain [5] = experiment: Antioxidant activity against lipid peroxidation in haloperidol-stimulated Swiss albino mouse brain assessed as malonaldehyde level per mg of protein by lipid peroxidation assay (Rvb= 5.521 +/- 0.23 nmol); type: functional, tissue-based
Method in brief: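 Compound was given 30 min before haloperidol 5 mg/kg i.p. Brain was homogenized in 50 mM Tris-HCl pH 7.4. Homogenate was mixed with SDS, acetic acid and 0.8% TBA, heated 1 h at 95 °C, and extracted into n-butanol/pyridine (15:1). Upper-layer A532 was converted to MDA using ε 1.56 × 10⁵, and protein was measured by Lowry. Results are nmol MDA/mg protein, n = 5.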

Mus musculus [6] = experiment: Inhibition of haloperidol-induced catalepsy in Swiss albino mouse assessed as time elapsed until release of forepaw from bar at 100 mg/kg, […] 30 min prior to haloperidol challenge measured after 60 mins by bar test; type: functional; details: route intraperitoneal, in the assay text read “ip” for “po”; method in brief: as §1
Mus musculus [7] = experiment: Inhibition of haloperidol-induced catalepsy in Swiss albino mouse assessed as time elapsed until release of forepaw from bar at 100 mg/kg, […] 30 min prior to haloperidol challenge measured after 180 mins by bar test; type: functional; details: route intraperitoneal, in the assay text read “ip” for “po”; method in brief: as §1
Brain [8] = experiment: Antioxidant activity in haloperidol-stimulated Swiss albino mouse brain assessed as oxidized glutathione peroxidase level per g of protein (Rvb= 0.765+/- 0.13 U); type: functional
Brain [9] = experiment: Antioxidant activity against GSH in haloperidol-stimulated Swiss albino mouse brain assessed as reduced glutathione level per gm of tissue (Rvb= 6.753 +/- 0.15 ug); type: functional
Brain [10] = experiment: Antioxidant activity in haloperidol-stimulated Swiss albino mouse brain assessed as superoxide dismutase level per mg of protein (Rvb= 0.941+/- 0.15 U); type: functional
Mus musculus [11] = experiment: Inhibition of haloperidol-induced catalepsy in Swiss albino mouse assessed as time elapsed until release of forepaw from bar at 100 mg/kg, […] 30 min prior to haloperidol challenge measured after 120 mins by bar test; type: functional; details: route intraperitoneal, in the assay text read “ip” for “po”; method in brief: as §1

Structure (SMILES)	descent time (Mus musculus [1]) [min]	Time to forepaw release from bar (Mus musculus [2]) [min]	inhibition (INH) (Mus musculus [3]) [%]	catalepsy descent time (Mus musculus [4]) [min]	Activity (Brain [5]) [nmol]	Catalepsy time (forepaw descent time) (Mus musculus [6]) [min]	Catalepsy duration (time to release forepaw from bar) (Mus musculus [7]) [min]	Activity (Brain [8]) [U]	Activity (Brain [9]) [µg]	Activity (Brain [10]) [U]	catalepsy descent time (Mus musculus [11]) [min]
COc1ccccc1NC(=S)Nc1ncnc2c1sc(=S)n2-c1ccccc1	0.417	1.87	28.5	1.3	2.75	0.733	1.82	1.6	14.2	2.35	1.8
CCn1c(=S)sc2c(NC(=S)Nc3ccccc3OC)ncnc21	0.3	1.62	23.7	0.883	3.12	0.25	2.4	1.331	11.672	1.866	1.25
CCn1c(=S)sc2c(NC(=O)Nc3ccccc3OC)ncnc21	0.583	2.25	29.3	0.667	2.81	0.517	2.62	1.54	14	1.81	1.5
COc1ccccc1NC(=O)Nc1ncnc2c1sc(=S)n2-c1ccccc1	0.433	1.38	23.4	0.95	3.2	0.817	1.57	1.134	14.362	1.992	1.48
